An excerpt weighted towards active compounds, which were near 3.5% of everything screened.
ABCG2 inh: ABCG2 efflux pump inhibitors, primary screen, multiplex with ABCB1, IgMXP3 cells, flow cytometry. JC-1 efflux. Broad substrate specificity ATP-binding cassette transporter ABCG2 (Homo sapiens), Q9UNQ0. actives 0.1% (n = 190,000). inhibition, % at 6.6 µM;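 active = inhibition above 80%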
Target sequence (Q9UNQ0 whole entry, looked up): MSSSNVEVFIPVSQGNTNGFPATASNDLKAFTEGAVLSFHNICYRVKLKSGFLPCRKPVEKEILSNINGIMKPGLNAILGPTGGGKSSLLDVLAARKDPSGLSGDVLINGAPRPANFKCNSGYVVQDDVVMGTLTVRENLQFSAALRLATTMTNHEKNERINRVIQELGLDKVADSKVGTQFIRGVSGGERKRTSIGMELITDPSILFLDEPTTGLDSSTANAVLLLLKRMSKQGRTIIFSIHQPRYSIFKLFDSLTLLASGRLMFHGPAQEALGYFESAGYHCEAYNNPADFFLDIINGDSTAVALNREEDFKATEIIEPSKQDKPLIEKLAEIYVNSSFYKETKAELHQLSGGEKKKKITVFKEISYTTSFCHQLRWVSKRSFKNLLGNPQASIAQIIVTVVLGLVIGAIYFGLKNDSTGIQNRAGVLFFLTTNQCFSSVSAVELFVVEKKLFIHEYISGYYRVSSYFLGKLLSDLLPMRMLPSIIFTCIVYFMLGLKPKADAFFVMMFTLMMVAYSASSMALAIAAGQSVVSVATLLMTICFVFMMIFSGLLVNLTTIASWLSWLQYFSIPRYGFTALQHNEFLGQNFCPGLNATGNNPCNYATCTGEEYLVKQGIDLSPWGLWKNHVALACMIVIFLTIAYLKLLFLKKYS
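Incubation: cells with compound and JC-1, 10 min at 25 °C, rotating, no wash / Test system: IgMXP3 (ABCG2) plus far-red-tagged CCRF-Adr (ABCB1) cells / Compound dosing: one concentration, 6.6 µM final / Also added: JC-1 fluorescent substrate / Evaluation: efflux inhibition in percent versus controls / Detection: flow cytometry, 530 nm JC-1 signal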
ABCB1 block: ABCB1 efflux pump inhibitors, primary screen, cell-based, multiplex, flow cytometry, ABCG2 counter-screen; AID 1326, 2008; ATP-dependent translocase ABCB1 (Homo sapiens), P08183; inhibition, % at 6.6 µM; CCRF-Adr cells, JC-1 efflux; actives 0.067% (n = 190,000); in the data active = inhibition above about 40%;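 note: higher value means more JC-1 retained so stronger ABCB1 efflux block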
WT yeast gro inh: growth inhibition of WT strain, primary screen, mitochondrial fusion inhibitor project, WT and mutant strains, chemical genetic; actives 2.1% (n = 190,000); mitochondrial fusion phenotypic screen; inhibition, % at 10 µM; in the data active = inhibition above about 58%; tested in S. cerevisiae
MEKK2mut PB1 HTS: MEK5 binding signal on mutant MEKK2 PB1, primary screen, biochemical, multiplex bead flow cytometry, Alexa488-MEK5. Alexa488-MEK5 binding to MEKK2 mutant. percent response, % at 10 µM. actives 0.35% (n = 290,000). AID 1530, 2009; in the data active = percent response above about 24%, passing the limit was not always enough
MEKK2wt PB1 HTS: modulators of MEK5 binding to wildtype MEKK2, primary screen, biochemical, multiplex bead flow cytometry, Alexa488-MEK5; Mitogen-activated protein kinase kinase kinase 2 (Homo sapiens), Q9Y2U5; Alexa488-MEK5 binding to MEKK2 WT; actives lie on both sides; binding response (% of control), % at 10 µM; actives 1.1% (n = 290,000); in the data active = binding response below about 67% or above about 130%
MEKK3 PB1 HTS: modulators of MEKK3-MEK5 PB1 binding, primary screen, biochemical, wildtype MEKK3, multiplex bead flow cytometry, Alexa488-MEK5 | Mitogen-activated protein kinase kinase kinase 3 (Homo sapiens), Q99759 | bead-based flow cytometry, Alexa488-MEK5 binding to MEKK3; actives lie on both sides; 0 = blocked by unlabeled MEK5, 100 = vehicle | binding response (% of control), % at 10 µM | actives 1.4% (n = 290,000);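 active = binding response more than 3 SD above or below the average of its plate-row segment, actives on both sides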;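 note: Alexa488 bead fluorescence after subtracting the streptavidin-only scavenger bead signal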
MEKK2wt confirm: modulators of MEK5 binding to wildtype MEKK2, confirmation, biochemical, single concentration, multiplex bead flow cytometry; actives 2.4% (n = 5,900); Alexa488-MEK5 binding to MEKK2 WT; actives lie on both sides; binding response (% of control), % at 10 µM; AID 1892, 2009; shares compounds with MEKK3 PB1 HTS; in the data active = binding response below about 16% or above about 210%; inactive = in between
MEKK2mut-MEK5: mutant MEKK2 PB1-MEK5 binding signal retest – biochemical, single concentration, multiplex bead flow cytometry, confirmation. AID 1893, 2009. Alexa488-MEK5 binding to MEKK2 mutant. shares compounds with MEKK3 PB1 HTS. actives 2% (n = 5,900). percent response, % at 10 µM; in the data active = percent response mostly above about 71%, no sharp cut-off; inactive = mostly below about 38%;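 note: higher means compound restores mutant binding toward wildtype level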
MEKK3 confirm: MEKK3 wild-type PB1 binding to MEK5, inhibitors, confirmation, biochemical, bead multiplex flow cytometry, single concentration, wildtype; Alexa488-MEK5 binding to MEKK3; stronger effect = lower value; shares compounds with MEKK3 PB1 HTS; binding response (% of control), % at 10 µM; actives 1.8% (n = 5,900); AID 1894, 2009;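 active = binding response below 72% of control, or above a set upper limit, though filed actives all read lower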
Of the large screens only hits and unclear results are named; the others gave an inactive call (follow-up assays come after a bar, where shown); [ ] = dose if it differs, or a comment.

CCc1ccc(/C=C/C(=O)c2ccc(S(=O)(=O)N(C)C)cc2)cc1	none
Cn1c(C(=O)NCCCN2CCc3ccccc3C2)cc2c(=O)n(C)c3ccccc3c21	MEKK2wt PB1 HTS 143 | MEKK2wt confirm inactive | MEKK2mut-MEK5 inactive | MEKK3 confirm inactive
N#C/C(=C\C1=C(N2CCOCC2)C(=C\c2ccc(Cl)cc2)/CC1)C(=O)Nc1ccccc1F	MEKK3 PB1 HTS 7.0[inhibitor] (no result: MEKK2wt PB1 HTS) | MEKK2wt confirm inactive | MEKK2mut-MEK5 inactive | MEKK3 confirm inactive
O=c1[nH]c(CN2CCN(S(=O)(=O)c3cccs3)CC2)nc2c(Br)cc(Br)cc12	none
Cc1cccc(NC(=S)N/N=C/c2ccc([N+](=O)[O-])s2)c1	MEKK2wt PB1 HTS 50.0[inhibitor] | MEKK2wt confirm inactive | MEKK2mut-MEK5 inactive | MEKK3 confirm inactive
CSc1ccc(/C=N/N2CCN(Cc3ccc(Cl)cc3)CC2)cc1	MEKK2wt PB1 HTS 4.0[inhibitor], MEKK3 PB1 HTS 3.0[inhibitor] | MEKK2wt confirm inactive | MEKK2mut-MEK5 inactive | MEKK3 confirm inactive
Cc1ccc(Cn2c(=N)n(CC(O)COc3ccccc3)c3ccccc32)cc1 (stereo not drawn)	MEKK2wt PB1 HTS 134.0 | MEKK2wt confirm inactive | MEKK2mut-MEK5 inactive | MEKK3 confirm inactive
COc1ccc(N=C2C(=O)N3c4c(cccc42)C(C)=CC3(C)C)cc1	none
CC(=O)OCC(=O)Nc1c(C)cc(C)cc1C	none
CCc1cccc(C)c1NC(=O)C1CCCN1C(=O)NCc1ccccc1 (stereo not drawn)	none (no result: ABCG2 inh, ABCB1 block, WT yeast gro inh)
CCN(CC)C(=O)c1c(Cl)nc(C)c([N+](=O)[O-])c1C	none
CSc1ccc(/C=N/NC(=O)CN2CCN(Cc3ccc(Cl)cc3)CC2)cc1	MEKK3 PB1 HTS 137.0 | MEKK2wt confirm inactive | MEKK2mut-MEK5 inactive | MEKK3 confirm inactive
C=CCn1c(-c2ccccc2)c[nH]c1=S	MEKK3 PB1 HTS 124.0 | MEKK2wt confirm inactive | MEKK2mut-MEK5 inactive | MEKK3 confirm inactive
COc1ccc(N2CCN(C(=O)Cn3cnc4c(cnn4-c4ccc(C)cc4)c3=O)CC2)cc1	MEKK3 PB1 HTS 129 | MEKK2wt confirm inactive | MEKK2mut-MEK5 inactive | MEKK3 confirm inactive
Cc1nn(C)cc1CN1CCCC(C(=O)c2ccc(-c3ccccc3)c(F)c2)C1 (stereo not drawn)	MEKK2wt PB1 HTS 147 | MEKK2wt confirm inactive | MEKK2mut-MEK5 inactive | MEKK3 confirm inactive
COc1ccc2[nH]c3c(N4CCc5ccccc5C4)ncnc3c2c1	MEKK2wt PB1 HTS 189 (no result: ABCG2 inh, ABCB1 block, WT yeast gro inh) | MEKK2wt confirm inactive | MEKK2mut-MEK5 inactive | MEKK3 confirm inactive
CCOc1ccccc1NC(=O)CCCNC(=O)c1ccc(Cl)cc1	none (no result: ABCG2 inh, ABCB1 block, WT yeast gro inh)
COc1cc(C(=O)Nc2nnc(CC(C)C)s2)c([N+](=O)[O-])cc1OC	none
CC(C)n1c(O)c(/C=C2\C=Nc3ccccc32)sc1=Nc1ccccc1	MEKK2wt PB1 HTS 22[inhibitor], MEKK3 PB1 HTS 13[inhibitor] | MEKK2wt confirm inactive | MEKK2mut-MEK5 inactive | MEKK3 confirm inactive
COCCNC(=O)C(OC(=O)c1ccco1)c1ccccc1OC (stereo not drawn)	MEKK3 PB1 HTS 123 | MEKK2wt confirm inactive | MEKK2mut-MEK5 inactive | MEKK3 confirm inactive
COc1ccccc1C1c2ccc3ccccc3c2Oc2ncn(CCN(C)C)c(=N)c21 (stereo not drawn)	MEKK2mut PB1 HTS 32, MEKK2wt PB1 HTS 153 (no result: ABCG2 inh, ABCB1 block, WT yeast gro inh) | MEKK2wt confirm inactive | MEKK2mut-MEK5 inactive | MEKK3 confirm inactive
C#CCOCCOCCOCCNc1nc(N2CCN(C(=O)[C@H]([C@@H](C)CC)n3cc(CCCN=C(N)N)nn3)CC2)nc(N2CCN(C(=O)[C@H](CCCCN)n3cc(CCCC)nn3)CC2)n1	MEKK2wt PB1 HTS 172 | MEKK2wt confirm inactive | MEKK2mut-MEK5 inactive | MEKK3 confirm inactive
COCCCNC(=O)CCN1N=C(c2ccccc2)CCC1=O	none (no result: ABCG2 inh, ABCB1 block, WT yeast gro inh)
COCCn1c(-c2ccc(-c3ccc([N+](=O)[O-])cc3Br)o2)nc2c1c(=O)[nH]c(=O)n2CC(C)C	none
c1ccc(-c2ccc(-n3ccnc3)cc2)cc1	none
CC(=O)NS(=O)(=O)c1ccc(NC(=O)CC(C)c2ccccc2)cc1 (stereo not drawn)	none
CCN(CC)c1ccc2cc(C(=O)Nc3ccccn3)c(=O)oc2c1	MEKK2wt PB1 HTS 58[inhibitor] | MEKK2wt confirm inactive | MEKK2mut-MEK5 inactive | MEKK3 confirm inactive
COc1cc(C(F)(F)F)ccc1C(=O)NCCc1ccco1	none (no result: ABCG2 inh, ABCB1 block, WT yeast gro inh)
Cc1cc(Nc2ccc(Cl)cc2)nc(-c2ccccc2O)n1	MEKK2mut PB1 HTS 28, MEKK2wt PB1 HTS 140 (no result: ABCG2 inh, ABCB1 block, WT yeast gro inh) | MEKK2wt confirm inactive | MEKK2mut-MEK5 inactive | MEKK3 confirm inactive
CCCOP(=O)(c1ccccc1)c1ccccc1	MEKK3 PB1 HTS 141 | MEKK2wt confirm inactive | MEKK2mut-MEK5 inactive | MEKK3 confirm inactive
COc1ccc(C(CCN2CCCC2)c2c(O)cc(OC)cc2OC)cc1 (stereo not drawn)	MEKK2wt PB1 HTS 149.0 (no result: ABCG2 inh, ABCB1 block, WT yeast gro inh) | MEKK2wt confirm inactive | MEKK2mut-MEK5 inactive | MEKK3 confirm inactive
O=C(NCC(c1cccnc1)N1CCOCC1)Nc1ccccc1 (stereo not drawn)	none
O=C(CCCC(=O)N(CC(=O)NC1CCCCC1)c1ccccc1F)Nc1ccccn1	none (no result: ABCG2 inh, ABCB1 block, WT yeast gro inh)
CC1(C)Cc2c(c(-c3ccco3)nc3sc4c(NCC5CCCO5)ncnc4c23)CO1 (stereo not drawn)	MEKK3 PB1 HTS 143 | MEKK2wt confirm inactive | MEKK2mut-MEK5 inactive | MEKK3 confirm inactive
Cc1cccc(-n2c(CNC(=O)c3ccc(S(=O)(=O)N4CCCCC4)cc3)n[nH]c2=S)c1	none (no result: ABCG2 inh, ABCB1 block, WT yeast gro inh)

Bioassay records (PubChem BioAssay)
